Data taken from ChEMBL document CHEMBL4513216, “Probing the Open Global Health Chemical Diversity Library for Multistage-Active Starting Points for Next-Generation Antimalarials” (ACS Infect Dis, 2020).

Test: Toxicity liver stage against HepG2, at 10uM
Type: cell-based
Parameters: test concentration 10 uM, cell line HepG2-A16-CD81EGFP
Conditions: human, HepG2-A16-CD81EGFP cells; read-out: INHIBITION
Method in brief: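 Uninfected HepG2-A16-CD81EGFP cells, 3 × 10^3 per well, 1536-well, plated on prespotted compound at 10 μM final, parasite-free screening media added to match infected plates; puromycin 10 μM positive, DMSO 0.5% negative; run in parallel with 48 h PbLuc assay at 37 °C, 5% CO2; viability by CellTiter-Glo luminescence, normalized to controls.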

SMILES | cytotoxicity at 10 µM [%]
Fc1ccc(C2CN(c3ncnc4nc[nH]c34)CCO2)cc1 (stereo not given) | 13.1
CC(=O)NC[C@@H]1C=C(C)[C@H](CC(=O)NCc2cccnc2)C[C@H]1C(C)C | 4.33
CCOC(=O)C1CCN(C(=O)c2cnn(-c3ccc(C)cc3)c2N)CC1 | 1.84
CC1=Nc2c(c(=O)[nH]n2C(C)C)C(c2cccc(OC(F)F)c2)S1 (stereo not given) | 8.13
CCCc1cc(=O)[nH]c2nnc(SCC(=O)OC)n12 | 12.2
Cc1ccc(S(=O)(=O)Nc2ccc(-n3nnn(C)c3=O)cc2)cc1 | -4.1
O=C(CC(F)(F)F)N1C[C@H]2CN(CC3CC3)C(=O)[C@H]2C1 | 0.493
Cn1nc(CN2CCOCC2)c2c1CN(C(=O)c1ccc[nH]1)C2 | 8.46
CCS(=O)(=O)N1CCC2(CN(C(=O)c3cn(C)cn3)C2)C1 | 6.4
O=C(NCCN1CCCC1)c1cc2c(s1)CCN2C(=O)c1ccccc1 | 0.559
Cc1cccc(NC(=O)c2csc(NCC(C)C)n2)n1 | -3.33
O=C(Cn1nc2c(cc1=O)CCCC2)N[C@@H](Cc1ccccc1)C(=O)O | 3.17
COc1ccc(NCc2nc(=O)n(CCC(C)C)[nH]2)cc1 | -2.9
CCN1C[C@H]2CCN(C(C)=O)CC[C@H]2S1(=O)=O | 0.0452
O=C(COc1ccccc1)N1CCC[C@]2(C[C@H](OCC3CC3)CO2)C1 | 8.68
Cc1nc(N2CCOCC2)ncc1-c1cc(O)nc(N2CCCC2)n1 | 7.63
Cc1nn(CCNC(=O)c2cc(C3CC3)[nH]n2)c(C)c1Cl | -3.73
COc1ccc2c(=O)ccn(CC(=O)O)c2c1 | 10.2
CC(=O)N1CCCC(c2nccnc2Nc2nc(C)cc(C)n2)C1 (stereo not given) | 1.43
O=C(c1cncs1)N1CCCC1c1ccn[nH]1 (stereo not given) | -11.9
CCCC(=O)N1CCC(c2ncc3c(n2)CCNC3)CC1 | -23.1
Cc1ncncc1C(=O)N1CCCC(c2[nH]ncc2S(C)(=O)=O)C1 (stereo not given) | -4.41
Cc1nn(C)c(C)c1NC(=O)CNC(c1ccccc1)C1CCCC1 (stereo not given) | -0.0764
CC(SCCNS(=O)(=O)c1cnn(C)c1)c1cccs1 (stereo not given) | 12.9
Brc1ccc(CN2CCC(NCc3ncc[nH]3)CC2)cc1 | 14.8
CC(C)c1ccc(OCCC(=O)N(C)CC(=O)N(C)C)cc1 | 4.72
Cc1noc(C)c1CN(C)C(=O)C1CCCN1S(N)(=O)=O (stereo not given) | 7.89
NC(=O)C1CCN(S(=O)(=O)c2cnn(-c3ccccc3)c2)CC1 | 8.51

SMILES | cytotoxicity at 10 µM [%]
Cc1c(NC(=O)CN(C)S(C)(=O)=O)cccc1OC1CCCC1 | -0.302
CNC(=O)CN(C)CC1(c2ccc(Br)cc2)CC1 | 3.89
c1cc2c(cc1CN1CCN(Cc3noc(C4CC4)n3)CC1)OCO2 | 15.8
Cc1noc(C)c1CC(=O)NCCc1cccs1 | -0.651
CN(C)C1CCCN(C(=O)NCCNC(=O)C2CCCC2)C1 (stereo not given) | -7.4
CN(Cc1ccco1)C(=O)NC(Cn1ccnc1)C(C)(C)C (stereo not given) | -3.36
Cc1noc(C)c1C(=O)NCCN1CCOCC1 | -10.9
CC1CN(S(=O)(=O)c2ccc(F)cc2F)c2cccnc2O1 (stereo not given) | 2.02
CCc1ccc(C(C)NC(=O)CN(C)Cc2ccc(C)o2)cc1 (stereo not given) | 18.4
N#Cc1ccccc1N1CCN(C(=O)NCCN2CCOCC2)CC1 | 1.08
COC(=O)N1CCC(Nc2cccc(F)c2C#N)CC1 | 18.1
COc1cc(CNC(=O)C(C)SC)cc(Br)c1OC (stereo not given) | 0.247
c1ccc(-c2cc(CN3CCc4cncnc4C3)on2)cc1 | 11.3
Cc1ccc(Cl)cc1NC(=O)C1CC(=O)N(Cc2ccccn2)C1 (stereo not given) | 4.67
COCc1csc(NC(=O)N2CCC(Cc3cnn(C)c3)C2)n1 (stereo not given) | 3.13
Cc1cccc(CNC(=O)Nc2cc(C(F)(F)F)c[nH]c2=O)n1 | 0.488
O=C1OCCN1CCS(=O)(=O)c1cccc(Br)c1 | 6.29
CC1CN(C(=O)c2cc[nH]c(=O)c2)c2ccccc21 (stereo not given) | 1.5
CCC1(c2ccc(NS(=O)(=O)c3ccc(Cl)s3)cc2)CCC(=O)NC1=O (stereo not given) | 13.5
CNC(=O)C(NC(=O)CCc1cccc(OC2CCCC2)c1)C(C)C (stereo not given) | 10.9
CCn1cc(S(=O)(=O)N2CCC(C)Sc3ccccc32)cn1 (stereo not given) | 3.34
N#Cc1ccc(N2CCCN(c3nccs3)CC2)nc1 | 32.5
CC(Cn1ccnc1)NC(=O)NCCN1CCc2ccccc2C1 (stereo not given) | 7.65
Cc1sc(CS(C)(=O)=O)nc1-c1ccc(Cl)cc1 | -4.07
OCC1CN(Cc2nc(C(F)(F)F)cs2)c2ccccc2O1 (stereo not given) | 3.97
CC(=O)NC1CCCN(C(=O)CNc2cc(Cl)cc(Cl)c2)C1 (stereo not given) | -1.68
CCOCC(=O)NCCc1ccc(I)s1 | -4.76
